Values after ≈ are worked out from the molar mass of the structure shown. Active and inactive are the calls of the source. The calls are words filed in the database; no cut-off is given here.
What was measured:
[1] = Lipophilicity, log D of the compound; format: physicochemical; details: octanol/water
[2] = target: Sodium channel protein type 3 subunit alpha (Homo sapiens, UniProt Q9NY46); experiment: Inhibition of human NaV1.3 expressed in HEK cells by electrophysiological method; format: cell-based
[3] = Oral bioavailability in rat; format: ADME, organism-based; details: in vivo
[4] = Protein binding in human plasma by equilibrium dialysis method; format: ADME, cell-free; details: read-out: PPB (converted)
How it was run: (§1)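 Plasma protein binding measured by equilibrium dialysis.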

[5] = target: Sodium channel protein type 2 subunit alpha (Homo sapiens, UniProt Q99250); experiment: Inhibition of human NaV1.2
[6] = target: Sodium channel protein type 8 subunit alpha (Homo sapiens, UniProt Q9UQD0); experiment: Inhibition of human NaV1.6
[7] = target: Sodium channel protein type 9 subunit alpha (Homo sapiens, UniProt Q15858); experiment: Inhibition of human NaV1.7
Rattus norvegicus [8] = experiment: Toxicity in rat assessed as increase in blood pressure at 100 to 500 mg/kg, po; format: organism-based; details: in vivo
Rattus norvegicus [9] = experiment: Toxicity in rat assessed as decrease in heart rate at 100 to 500 mg/kg, po; format: organism-based; details: in vivo
[10] = target: Sodium channel protein type 1 subunit alpha (Homo sapiens, UniProt P35498); experiment: Inhibition of human NaV1.1
[11] = Ratio of drug level in cynomolgus monkey treated with (2-(4-(3-chloro-4-(trifluoromethoxy)benzylcarbamoyl)-2-fluorophenylsulfonylimino)thiazol-3(2H)-yl)methyl dihydrogen phosphate at 30 mg/kg to IC50 for cynomolgus monkey NaV1.3; format: ADME, organism-based, Macaca fascicularis; details: in vivo
[12] = target: Sodium channel protein type 10 subunit alpha (Homo sapiens, UniProt Q9Y5Y9); experiment: Inhibition of human NaV1.8
[13] = Protein binding in dog plasma; format: ADME, cell-free, Canis lupus familiaris; details: read-out: PPB
CYP2C9 = CYP2C9 (Homo sapiens, UniProt P11712); experiment: Inhibition of CYP2C9 (unknown origin) at 3 uM by high throughput assay relative to control; format: ADME
[14] = Clearance in human liver microsomes; format: ADME, microsome; details: read-out: CLH
[15] = target: Voltage-gated inwardly rectifying potassium channel KCNH2 (Homo sapiens, UniProt Q12809); experiment: Inhibition of human ERG
[16] = Volume of distribution in rat; format: ADME, organism-based; details: in vivo
[17] = Clearance in rat; format: ADME, organism-based; details: in vivo
Rattus norvegicus [18] = experiment: Toxicity in rat assessed as decrease in core body temperature at 100 to 500 mg/kg, po; format: organism-based; details: in vivo
Tibial nerve [19] = experiment: Effect on heat evoked afferent firing in rat skin-tibial nerve at 0.01 to 1 uM; format: functional, tissue-based
How it was run: (§2)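 Compound was applied to the isolated skin-tibial nerve preparation at 0.01, 0.03, 0.1, 0.3 and 1 µM. Heat-evoked afferent firing and ongoing nerve activity were recorded.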

Tibial nerve [20] = experiment: Effect on ongoing nerve activity in rat skin-tibial nerve at 0.01 to 1 uM; format: functional, tissue-based; how it was run: as §2
[21] = Dissociation constant, pKa of compound; format: physicochemical
[22] = Ratio of drug level in tibial nerve transection surgery model of rat treated with (2-(4-(3-chloro-4-(trifluoromethoxy)benzylcarbamoyl)-2-fluorophenylsulfonylimino)thiazol-3(2H)-yl)methyl dihydrogen phosphate at 3 to 10 mg/kg administered as iv bolus dose to IC50 for rat NaV1.3; format: ADME, organism-based; details: in vivo
MDR1 = experiment: Efflux ratio of permeability across basolateral to apical over apical to basolateral side in RRCK cells expressing MDR1; format: ADME, cell-based, Canis lupus familiaris, MDCKII-LE; details: dog, MDCK-MDR1
[23] = Aqueous solubility of compound; format: physicochemical; details: buffer
[24] = target: Sodium channel protein type 5 subunit alpha (Homo sapiens, UniProt Q14524); experiment: Inhibition of human NaV1.5
CYP3A4 = CYP3A4 (Homo sapiens, UniProt P08684); experiment: Inhibition of CYP3A4 (unknown origin) at 3 uM by high throughput assay relative to control; format: ADME
[25] = Protein binding in rat plasma by equilibrium dialysis method; format: ADME, cell-free; details: read-out: PPB (converted); how it was run: as §1
[26] = Ratio of drug level in rat at 100 mg/kg, po to IC50 for rat NaV1.3; format: ADME, organism-based; details: in vivo
Rattus norvegicus [27] = experiment: Antipain activity in tibial nerve transection surgery model of rat assessed as reduction of heat evoked activity at 9 to 18 mg/kg administered as iv bolus dose measured every 15 mins for 30 mins; format: functional, organism-based
How it was run: (§3)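 Rats given tibial nerve transection 2 to 3 weeks before recording. Anaesthesia with isoflurane (5% in O2) in a stereotaxic frame, body temperature held at 37 °C, and laminectomy to expose spinal segments L4-5. After stable baseline responses, compound given as IV bolus; evoked activity assessed every 15 min for up to 30 min per dose. Randomised, blinded dosing. Dry blood spots taken for plasma exposure.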

Rattus norvegicus [28] = experiment: Antipain activity in tibial nerve transection surgery model of rat assessed as reduction of innocuous brush evoked activity at 9 to 18 mg/kg administered as iv bolus dose measured every 15 mins for 30 mins; format: functional, organism-based; how it was run: as §3
Rattus norvegicus [29] = experiment: Antipain activity in tibial nerve transection surgery model of rat assessed as reduction of mechanical punctate stimuli evoked activity at 9 to 18 mg/kg administered as iv bolus dose measured every 15 mins for 30 mins; format: functional, organism-based; how it was run: as §3
Rattus norvegicus [30] = experiment: Antipain activity in tibial nerve transection surgery model of rat assessed as reduction of noxious pinch evoked activity at 9 to 18 mg/kg administered as iv bolus dose measured every 15 mins for 30 mins; format: functional, organism-based; how it was run: as §3
[31] = target: Sodium channel protein type 3 subunit alpha (Rattus norvegicus, UniProt P08104); experiment: Inhibition of rat NaV1.3 by electrophysiological method
[32] = target: Sodium channel protein type 4 subunit alpha (Homo sapiens, UniProt P35499); experiment: Inhibition of human NaV1.4
[33] = target: Sodium channel protein type 9 subunit alpha (Rattus norvegicus, UniProt O08562); experiment: Inhibition of rat NaV1.7

Chain of Sodium channel protein type 3 subunit alpha (Homo sapiens, UniProt Q9NY46) (Q9NY46 whole entry): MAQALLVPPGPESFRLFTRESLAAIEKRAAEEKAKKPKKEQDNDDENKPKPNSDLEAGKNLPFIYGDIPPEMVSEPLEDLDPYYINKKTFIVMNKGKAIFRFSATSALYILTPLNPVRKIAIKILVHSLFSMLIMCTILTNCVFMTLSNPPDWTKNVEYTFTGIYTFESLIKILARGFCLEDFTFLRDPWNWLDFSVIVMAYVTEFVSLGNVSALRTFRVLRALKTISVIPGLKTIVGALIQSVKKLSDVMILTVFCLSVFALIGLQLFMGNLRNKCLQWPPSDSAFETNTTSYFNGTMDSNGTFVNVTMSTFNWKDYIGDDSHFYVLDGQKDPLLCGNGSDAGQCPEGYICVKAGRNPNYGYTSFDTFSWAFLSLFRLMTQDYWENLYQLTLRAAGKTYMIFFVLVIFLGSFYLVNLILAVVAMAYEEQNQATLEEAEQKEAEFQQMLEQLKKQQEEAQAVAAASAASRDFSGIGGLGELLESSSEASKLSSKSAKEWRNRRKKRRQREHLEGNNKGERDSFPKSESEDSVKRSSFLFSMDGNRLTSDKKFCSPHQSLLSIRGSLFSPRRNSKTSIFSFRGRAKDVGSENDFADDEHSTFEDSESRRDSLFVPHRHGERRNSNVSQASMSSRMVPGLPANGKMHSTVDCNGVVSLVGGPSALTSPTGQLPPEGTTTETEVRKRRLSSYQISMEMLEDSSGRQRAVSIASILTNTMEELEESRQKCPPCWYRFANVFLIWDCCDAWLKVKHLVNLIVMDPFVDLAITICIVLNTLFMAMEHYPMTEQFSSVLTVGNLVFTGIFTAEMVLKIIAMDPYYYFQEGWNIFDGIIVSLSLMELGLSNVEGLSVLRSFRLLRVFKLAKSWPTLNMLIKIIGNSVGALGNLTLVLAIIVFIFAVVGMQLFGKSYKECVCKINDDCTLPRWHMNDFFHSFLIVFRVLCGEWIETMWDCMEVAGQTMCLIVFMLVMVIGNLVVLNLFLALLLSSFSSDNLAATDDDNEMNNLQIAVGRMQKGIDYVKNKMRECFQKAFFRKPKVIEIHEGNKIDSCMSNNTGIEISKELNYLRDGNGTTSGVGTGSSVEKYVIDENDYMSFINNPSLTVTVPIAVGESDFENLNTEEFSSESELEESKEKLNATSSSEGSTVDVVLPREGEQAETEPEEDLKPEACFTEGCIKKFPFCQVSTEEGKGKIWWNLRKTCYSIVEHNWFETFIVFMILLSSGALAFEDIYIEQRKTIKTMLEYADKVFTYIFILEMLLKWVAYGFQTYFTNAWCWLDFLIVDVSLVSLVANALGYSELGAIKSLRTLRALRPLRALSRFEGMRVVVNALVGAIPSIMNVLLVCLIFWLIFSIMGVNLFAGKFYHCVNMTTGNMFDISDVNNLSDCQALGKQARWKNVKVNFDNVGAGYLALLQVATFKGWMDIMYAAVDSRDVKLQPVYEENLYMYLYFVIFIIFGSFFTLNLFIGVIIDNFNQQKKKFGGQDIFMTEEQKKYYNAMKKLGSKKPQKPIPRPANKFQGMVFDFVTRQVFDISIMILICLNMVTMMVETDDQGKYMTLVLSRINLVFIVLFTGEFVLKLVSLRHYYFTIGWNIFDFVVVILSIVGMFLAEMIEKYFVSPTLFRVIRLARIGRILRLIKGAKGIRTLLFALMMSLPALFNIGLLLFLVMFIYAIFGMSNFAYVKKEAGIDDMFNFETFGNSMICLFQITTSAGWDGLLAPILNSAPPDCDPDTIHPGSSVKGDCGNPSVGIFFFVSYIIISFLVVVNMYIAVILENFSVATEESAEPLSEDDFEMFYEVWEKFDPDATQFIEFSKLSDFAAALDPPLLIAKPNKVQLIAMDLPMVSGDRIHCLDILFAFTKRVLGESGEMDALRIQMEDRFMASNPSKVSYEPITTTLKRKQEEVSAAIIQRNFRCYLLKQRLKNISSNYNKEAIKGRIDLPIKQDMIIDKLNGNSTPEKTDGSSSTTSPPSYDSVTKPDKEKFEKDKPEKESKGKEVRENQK
Chain of CYP2C9 (P11712 whole entry): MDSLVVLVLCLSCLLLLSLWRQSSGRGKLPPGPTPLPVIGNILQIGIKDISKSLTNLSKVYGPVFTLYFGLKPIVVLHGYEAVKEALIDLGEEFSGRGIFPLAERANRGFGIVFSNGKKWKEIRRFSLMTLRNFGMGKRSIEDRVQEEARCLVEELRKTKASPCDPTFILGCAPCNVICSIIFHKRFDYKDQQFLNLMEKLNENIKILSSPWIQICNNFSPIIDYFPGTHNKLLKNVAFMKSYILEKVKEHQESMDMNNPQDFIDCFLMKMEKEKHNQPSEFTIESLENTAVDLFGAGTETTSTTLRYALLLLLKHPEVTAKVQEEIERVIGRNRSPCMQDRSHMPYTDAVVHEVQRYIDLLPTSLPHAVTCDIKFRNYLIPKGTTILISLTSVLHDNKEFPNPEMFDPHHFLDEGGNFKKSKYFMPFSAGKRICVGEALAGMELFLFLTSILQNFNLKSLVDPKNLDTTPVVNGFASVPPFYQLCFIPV
Chain of Sodium channel protein type 9 subunit alpha (Homo sapiens, UniProt Q15858) (Q15858 whole entry): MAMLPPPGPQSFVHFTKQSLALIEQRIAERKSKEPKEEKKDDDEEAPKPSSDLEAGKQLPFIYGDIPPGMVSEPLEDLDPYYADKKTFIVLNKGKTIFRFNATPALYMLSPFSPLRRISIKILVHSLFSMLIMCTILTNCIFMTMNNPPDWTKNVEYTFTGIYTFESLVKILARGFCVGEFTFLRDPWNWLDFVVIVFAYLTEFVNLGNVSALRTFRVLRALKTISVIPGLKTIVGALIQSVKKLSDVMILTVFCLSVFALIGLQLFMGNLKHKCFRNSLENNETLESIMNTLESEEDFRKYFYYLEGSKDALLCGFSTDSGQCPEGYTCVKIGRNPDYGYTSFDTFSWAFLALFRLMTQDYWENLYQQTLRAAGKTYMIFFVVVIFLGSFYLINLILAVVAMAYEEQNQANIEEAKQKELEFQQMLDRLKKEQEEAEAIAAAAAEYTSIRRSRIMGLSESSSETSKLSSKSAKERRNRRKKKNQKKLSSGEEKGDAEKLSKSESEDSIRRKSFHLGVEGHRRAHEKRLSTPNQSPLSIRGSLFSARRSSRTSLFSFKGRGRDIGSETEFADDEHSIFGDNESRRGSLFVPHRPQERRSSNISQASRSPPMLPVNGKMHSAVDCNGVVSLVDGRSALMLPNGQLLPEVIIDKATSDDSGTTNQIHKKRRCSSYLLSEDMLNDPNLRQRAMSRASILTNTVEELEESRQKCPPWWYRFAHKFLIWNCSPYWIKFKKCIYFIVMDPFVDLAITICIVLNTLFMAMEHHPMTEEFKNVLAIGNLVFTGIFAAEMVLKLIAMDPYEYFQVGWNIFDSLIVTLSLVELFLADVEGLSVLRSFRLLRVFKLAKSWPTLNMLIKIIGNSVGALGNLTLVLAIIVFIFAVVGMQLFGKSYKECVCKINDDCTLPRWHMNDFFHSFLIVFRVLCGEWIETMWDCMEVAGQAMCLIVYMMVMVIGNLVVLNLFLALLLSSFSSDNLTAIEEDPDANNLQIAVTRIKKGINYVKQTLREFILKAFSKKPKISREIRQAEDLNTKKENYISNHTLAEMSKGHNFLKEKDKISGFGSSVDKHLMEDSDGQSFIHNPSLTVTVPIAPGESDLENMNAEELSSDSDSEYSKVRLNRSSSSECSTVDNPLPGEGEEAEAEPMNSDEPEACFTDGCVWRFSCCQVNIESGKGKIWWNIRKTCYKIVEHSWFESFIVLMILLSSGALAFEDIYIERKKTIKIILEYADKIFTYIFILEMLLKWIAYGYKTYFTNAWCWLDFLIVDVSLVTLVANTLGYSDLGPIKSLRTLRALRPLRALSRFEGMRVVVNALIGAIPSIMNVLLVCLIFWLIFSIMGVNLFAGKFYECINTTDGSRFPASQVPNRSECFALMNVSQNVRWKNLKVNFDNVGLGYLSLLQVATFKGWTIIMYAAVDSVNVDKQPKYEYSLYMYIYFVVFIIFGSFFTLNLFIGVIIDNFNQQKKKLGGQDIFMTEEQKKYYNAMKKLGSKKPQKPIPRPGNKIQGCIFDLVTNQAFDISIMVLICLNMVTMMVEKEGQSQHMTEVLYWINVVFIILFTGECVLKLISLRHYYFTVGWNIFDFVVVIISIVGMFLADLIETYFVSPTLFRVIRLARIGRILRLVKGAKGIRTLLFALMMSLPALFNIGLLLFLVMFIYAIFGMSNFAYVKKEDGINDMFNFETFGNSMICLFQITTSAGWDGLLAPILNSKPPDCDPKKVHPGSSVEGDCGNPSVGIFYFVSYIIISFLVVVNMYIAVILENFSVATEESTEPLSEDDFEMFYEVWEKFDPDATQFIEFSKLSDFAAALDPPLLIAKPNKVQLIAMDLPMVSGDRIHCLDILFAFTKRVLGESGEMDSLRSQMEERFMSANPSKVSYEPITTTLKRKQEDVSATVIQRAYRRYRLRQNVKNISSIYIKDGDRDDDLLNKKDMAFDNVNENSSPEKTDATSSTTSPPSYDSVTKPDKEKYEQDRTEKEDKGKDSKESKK
Chain of CYP3A4 (P08684 whole entry): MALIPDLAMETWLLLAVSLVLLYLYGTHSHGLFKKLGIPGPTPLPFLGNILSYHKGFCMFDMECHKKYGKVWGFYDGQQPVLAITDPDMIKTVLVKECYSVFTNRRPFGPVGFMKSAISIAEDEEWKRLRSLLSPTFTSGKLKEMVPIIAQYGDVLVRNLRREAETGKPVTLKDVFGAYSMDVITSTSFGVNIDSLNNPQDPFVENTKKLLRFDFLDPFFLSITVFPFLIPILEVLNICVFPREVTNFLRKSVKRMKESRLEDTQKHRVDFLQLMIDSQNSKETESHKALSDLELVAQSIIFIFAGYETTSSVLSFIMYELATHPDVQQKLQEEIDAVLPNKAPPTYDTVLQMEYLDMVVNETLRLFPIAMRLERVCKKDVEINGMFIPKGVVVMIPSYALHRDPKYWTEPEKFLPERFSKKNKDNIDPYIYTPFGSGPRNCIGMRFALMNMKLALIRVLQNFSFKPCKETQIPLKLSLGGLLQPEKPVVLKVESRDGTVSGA

O=C(NCc1ccc(OC(F)(F)F)c(Cl)c1)c1ccc(S(=O)(=O)Nc2nccs2)cc1
logD [1]: 3.1 | IC50 [2]: 20 nM

O=C(NCc1ccc(OC(F)(F)F)cc1)c1ccc(S(=O)(=O)Nc2nccs2)cc1
logD [1]: 2.6 | IC50 [2]: 197 nM

O=S(=O)(Nc1nccs1)c1ccc(S(=O)(=O)N2CCC[C@@H]2CNc2ncnc3[nH]ccc23)cc1F
IC50 [2]: > 3000 nM

O=C(NCc1ccc(OC(F)(F)F)c(Cl)c1)c1ccc(S(=O)(=O)Nc2nccs2)c(F)c1
bioavailability [3]: 58% | fraction unbound [4]: 0.002 | IC50 [5]: 429 nM | IC50 [6]: 1050 nM | IC50 [7]: 289 nM | Activity (Rattus norvegicus [8]): Toxic | Activity (Rattus norvegicus [9]): Toxic | IC50 [10]: 20 nM | Ratio [11]: 62 | logD [1]: 3.3 | IC50 [12]: 12400 nM | IC50 [2]: 11 nM | fraction unbound [13]: < 0.002 | inhibition at 3 µM (CYP2C9): 66% | microsomal CLint [14]: < 8 µL/min/mg | IC50 [15]: 17700 nM | Vd [16]: 1.1 L/kg | clearance [17]: 3.9 mL/min/kg | Activity (Rattus norvegicus [18]): Toxic | Activity (Tibial nerve [19]): inactive | Activity (Tibial nerve [20]): inactive | pKa [21]: 6.4 | Ratio [22]: <= 15 | efflux ratio (MDR1): 3.5 | solubility [23]: 12 µg/mL (≈ 23.5 µM) | IC50 [24]: 15800 nM | inhibition at 3 µM (CYP3A4): 66% | fraction unbound [25]: 0.002 | Ratio [26]: 12

O=C(NCc1ccc(OC(F)(F)F)c(Cl)c1)c1ccc(S(=O)(=O)Nc2cccnn2)c(F)c1
logD [1]: 2.4 | IC50 [2]: 1790 nM

O=C(NCc1ccc(OC(F)(F)F)c(Cl)c1)c1ccc(S(=O)(=O)Nc2ncc(F)cn2)c(F)c1
logD [1]: 2.1 | IC50 [2]: 993 nM

O=S(=O)(NCc1ccc(C(F)(F)F)cc1)c1ccc(S(=O)(=O)Nc2nccs2)cc1
IC50 [2]: 160 nM

O=C(Cc1ccccc1)Nc1ccc(S(=O)(=O)Nc2nccs2)cc1
IC50 [2]: 3790 nM

O=C(NCc1ccc(OC(F)(F)F)c(Cl)c1)c1ccc(S(=O)(=O)Nc2ncns2)c(F)c1
bioavailability [3]: 4% | IC50 [5]: 920 nM | IC50 [6]: 2100 nM | IC50 [7]: 1800 nM | IC50 [10]: 12 nM | logD [1]: 2.1 | IC50 [12]: 11300 nM | IC50 [2]: 13 nM | inhibition at 3 µM (CYP2C9): 88% | microsomal CLint [14]: < 8 µL/min/mg | IC50 [15]: > 100000 nM | Vd [16]: 0.1 L/kg | clearance [17]: 4.4 mL/min/kg | pKa [21]: 3.3 | efflux ratio (MDR1): 1 | solubility [23]: 369 µg/mL (≈ 722 µM) | IC50 [24]: 4870 nM | inhibition at 3 µM (CYP3A4): 88%

O=C(NCc1ccc(OC(F)(F)F)c(Cl)c1)c1ccc(S(=O)(=O)Nc2cncnc2)c(F)c1
logD [1]: 2 | IC50 [2]: > 3000 nM | pKa [21]: 4.6

CC(C)C[C@H](CN)CC(=O)O
Activity (Rattus norvegicus [27]): Active | Activity (Rattus norvegicus [28]): Active | Activity (Rattus norvegicus [29]): Active | Activity (Rattus norvegicus [30]): Active

O=S(=O)(Nc1nccs1)c1ccc(S(=O)(=O)N2CC[C@H](Oc3ccc(C(F)(F)F)cn3)C2)cc1F
IC50 [2]: 851 nM

O=C(NCc1ccc(OC(F)(F)F)c(Cl)c1)c1ccc(S(=O)(=O)Nc2ncccn2)c(F)c1
logD [1]: 1.8 | IC50 [2]: 374 nM

CN(Cc1ccc(OC(F)(F)F)c(Cl)c1)C(=O)c1ccc(S(=O)(=O)Nc2ncns2)c(F)c1
logD [1]: 1.3 | IC50 [2]: 522 nM

O=S(=O)(Nc1nccs1)c1ccc(-c2nnc(Cc3ccc(C(F)(F)F)cc3)[nH]2)cc1
IC50 [2]: 124 nM

O=C(NCc1ccc(C(F)(F)F)cc1)c1ccc(S(=O)(=O)Nc2nccs2)cc1
logD [1]: 2.5 | IC50 [2]: 147 nM

O=C(NCc1ccccc1)c1ccc(S(=O)(=O)Nc2nccs2)cc1
IC50 [2]: 4450 nM

O=S(=O)(Nc1nccs1)c1ccc(S(=O)(=O)N2CC(Oc3ccccc3)C2)cc1F
logD [1]: 1.4 | IC50 [2]: 959 nM

O=C(COc1ccc(F)cc1)N1CCc2cc(S(=O)(=O)Nc3nccs3)ccc21
logD [1]: 1.8 | IC50 [2]: 2510 nM

O=C(COc1ccc(F)cc1)N1CCc2cc(S(=O)(=O)Nc3ncns3)ccc21
logD [1]: 0.4 | IC50 [2]: 1270 nM

O=C(c1ccc(OC(F)(F)F)c(Cl)c1)N1CC(OCc2ccc(S(=O)(=O)Nc3ncns3)cc2)C1
logD [1]: 1.3 | IC50 [2]: 237 nM

O=C(c1ccc(S(=O)(=O)Nc2ncns2)c(F)c1)N1CCC(c2noc(-c3ccccc3C(F)(F)F)n2)CC1
IC50 [2]: 1950 nM

O=S(=O)(Nc1nccs1)c1ccc(S(=O)(=O)N2CCC(c3cccc(C(F)(F)F)n3)CC2)cc1F
IC50 [2]: 1640 nM

O=S(=O)(Nc1ncns1)c1ccc(Oc2ccc(OC(F)(F)F)c(Cl)c2)cc1
logD [1]: 2.5 | IC50 [2]: 296 nM

O=C(c1ccc(S(=O)(=O)Nc2ncns2)c(F)c1)N1CCC(c2ccnc(C(F)(F)F)n2)CC1
IC50 [2]: 6680 nM

O=S(=O)(CCc1ccc(C(F)(F)F)cc1)c1ccc(S(=O)(=O)Nc2nccs2)cc1
IC50 [2]: 155 nM

O=S(=O)(Nc1nccs1)c1ccc(S(=O)(=O)N2CC[C@H](Oc3c(Cl)cccc3Cl)C2)cc1F
logD [1]: 2.6 | IC50 [2]: 945 nM

O=S(=O)(Nc1nccs1)c1ccc(-c2nnc(Cc3ccc(Cl)c(Cl)c3)[nH]2)cc1
IC50 [2]: 45 nM

O=C(Nc1ccc(S(=O)(=O)Nc2nccs2)cc1)C(c1ccccc1)c1ccccc1
IC50 [5]: 393 nM | IC50 [6]: 10300 nM | IC50 [7]: 5200 nM | IC50 [10]: 32 nM | logD [1]: 3.3 | IC50 [12]: 3000 nM | IC50 [2]: 17 nM | IC50 [31]: 6 nM | inhibition at 3 µM (CYP2C9): 79% | microsomal CLint [14]: 15 µL/min/mg | IC50 [32]: 10000 nM | efflux ratio (MDR1): 30 | solubility [23]: 268 µg/mL (≈ 596 µM) | IC50 [24]: 9200 nM | IC50 [33]: 68 nM

O=S(=O)(Nc1nccs1)c1ccc(S(=O)(=O)N2CCCCC2c2cc(-c3ccccc3)[nH]n2)cc1F (configuration not stated)
IC50 [2]: 1830 nM
